Calls of active or inactive are those of the source. The calls are words filed in the database; no cut-off is given here.
Tests used:
Assay type in all cases: cell-based
MDA-MB-231 [1] = experiment: Inhibition of IncRNA-WDR5 complex in human MDA-MB-231 cells assessed as downregulation of HOTTIP expression measured at 10 uM after 3 days by RT-qPCR analysis; settings: time 3.0 day
Procedure, shortened: (§1)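 MDA-MB-231 cells (DMEM, 10% FBS, 37 °C, 5% CO2) were seeded in 12-well plates at 1×10^5 cells/well for 1-day runs or 5×10^4 cells/well for 3-day runs. After one day the medium was replaced with medium holding compound (1, 5 or 10 µM) or 0.1% DMSO blank. Total RNA was extracted with TRIzol and analysed by RT-qPCR. Fold change was calculated by 2^-ΔΔCt against GAPDH and the blank. Values are means of individual bioreplicates ± SD.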

U2OS [2] = experiment: Inhibition of HOTTIP-WDR5 complex formation in human U2OS cells at 10 uM by in vitro RNA immunoprecipitation assay
Procedure, shortened: (§2)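 RIP assay on purified FLAG-WDR5 loaded at 0.2 mg/mL onto anti-FLAG magnetic beads (Buffer C with 0.1% IGEPAL, 0.1% BSA, 10 µg/mL yeast tRNA; 4 °C, 3 h). The beads were then given 1 µg of U-2 OS total RNA (TRIzol) with or without inhibitor, in 0.1% DMSO in RIP buffer (Tris pH 7.5, KCl, EDTA, RNasin), for 1 h at rt. RNA was read by RT-qPCR as percentage enrichment against a 50% input.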

MDA-MB-231 [3] = experiment: Inhibition of IncRNA-WDR5 complex in human MDA-MB-231 cells assessed as downregulation of HOTTIP expression measured at 10 uM after 1 day by RT-qPCR analysis; procedure, shortened: as §1
MDA-MB-231 [4] = experiment: Inhibition of IncRNA-WDR5 complex in human MDA-MB-231 cells assessed as downregulation of FOXD3-AS1 expression measured at 10 uM after 1 to 3 days by RT-qPCR analysis; settings: time 1-3 day; procedure, shortened: as §1
U2OS [5] = experiment: Inhibition of HOXC13-AS-WDR5 complex formation in human U2OS cells at 10 uM by in vitro RNA immunoprecipitation assay; procedure, shortened: as §2

Row | SMILES | inhibition (MDA-MB-231 [1]) | inhibition (U2OS [2]) | inhibition (MDA-MB-231 [3]) | inhibition (MDA-MB-231 [4]) | inhibition (U2OS [5])
1 | CNC(=O)c1cc(C2(C#N)CCC2)cc(NS(=O)(=O)c2cc(Br)cc(Cl)c2O)c1O | Active | Active | inactive | inactive | Active
2 | CN1CCN(c2ccc(-c3cccc(CN4CCOCC4)c3)cc2NC(=O)c2c[nH]c(=O)cc2C(F)(F)F)CC1 | – | inactive | Active | – | inactive

Reference: ChEMBL document CHEMBL5376024, “Small molecule WDR5 inhibitors down-regulate lncRNA expression” (RSC Med Chem, 2024)
